Source: PubChem BioAssay
S100A4 MyoIIA: inhibitors of human S100A4 binding to myosin IIA peptide. P26447. inhibition, % at 10.7 µM. S100A4/TAMRA-MyoIIA peptide fluorescence polarization. actives 0.14% (n = 360,000);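 active = mean inhibition of at least 70% across replicates, with every replicate also reaching that level; inconclusive = mean inhibition reaches 70% but some replicates fall short; inactive = mean inhibition below 70%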
Target sequence (P26447 whole entry, looked up): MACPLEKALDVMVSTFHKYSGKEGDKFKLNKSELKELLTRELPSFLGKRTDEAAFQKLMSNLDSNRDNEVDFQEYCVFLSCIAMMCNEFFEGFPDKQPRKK
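Test system – S100A4 monomer (human) · Compound – single-point compound testing · Schedule – 5 min incubation before reading · Probe or stimulus – TAMRA-labelled myosin IIA heavy-chain peptide probe, 5 nM · Benchmarks – neutral control DMSO, positive control TFP · Medium – Calcium-containing HEPES buffer, pH 7.2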
MLL AF4-AF9 inh: MLL-AF4/AF9 protein interaction inhibition. AlphaScreen, biotin-AF4 peptide binding to FLAG-AF9. inhibition, % at 10 µM. actives 0.47% (n = 350,000). AID 651704;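 active = every replicate reaching a set inhibition limit, whatever the replicate mean, cut at about 25% in these data; inconclusive = mean inhibition reaches that limit but some replicates miss it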;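 also: 0% = plate neutral control median and 100% = total signal loss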
Target sequence (P42568 whole entry, looked up): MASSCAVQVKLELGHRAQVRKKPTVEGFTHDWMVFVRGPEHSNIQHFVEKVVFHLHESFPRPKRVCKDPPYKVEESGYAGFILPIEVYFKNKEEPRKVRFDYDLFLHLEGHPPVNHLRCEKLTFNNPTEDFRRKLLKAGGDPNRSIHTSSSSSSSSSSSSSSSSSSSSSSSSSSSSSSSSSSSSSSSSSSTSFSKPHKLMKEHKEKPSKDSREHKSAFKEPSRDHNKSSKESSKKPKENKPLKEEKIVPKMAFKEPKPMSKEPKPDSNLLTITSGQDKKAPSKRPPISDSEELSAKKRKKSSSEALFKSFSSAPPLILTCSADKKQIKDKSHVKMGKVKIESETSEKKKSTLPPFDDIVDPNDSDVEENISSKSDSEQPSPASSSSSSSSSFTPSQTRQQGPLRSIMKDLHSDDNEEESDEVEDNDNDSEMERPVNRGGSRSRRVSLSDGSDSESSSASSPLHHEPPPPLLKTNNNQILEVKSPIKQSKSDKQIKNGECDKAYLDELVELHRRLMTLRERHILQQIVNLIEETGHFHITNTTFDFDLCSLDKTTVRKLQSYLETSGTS
CaV13 ICDI inh: Primary screen for inhibitors of IQ motif and Ca2+-dependent inactivation inhibitor domain binding in CACNA1D, Förster resonance energy transfer in living cells, …; actives 0.098% (n = 340,000); HEK cells, CFP/YFP FRET ICDI-IQ, plate reader, 10 min; percent FRET-ratio fall versus neutral wells; AID 743397; inhibition, % at 12.3 µM;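 active = mean replicate inhibition of at least 30% and at least 1% of replicates passing that level; inconclusive = only one of the two criteria is met; inactive = neither criterion is met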;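 also: 0% = median of the neutral control wells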
DENV2 CPE: inhibitors of DENV2 cytopathic effect | DENV2-infected cells, cytopathic effect rescue, plate reader | CPE inhibition, % at 9.99 µM | actives 1.7% (n = 350,000); in the data active = CPE inhibition above about 20%, passing the limit was not always enough; inconclusive = no clear call, values can overlap the other calls; tested in BHK-21 cells;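 also: 0% = median of neutral control wells and 100% = median of positive control wells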
SIRT5 block: inhibitors of human sirtuin-5 desuccinylase | Q9NXA8 | Purified SirT5, succinyl-peptide AMC, trypsin-coupled fluorescence | inhibition, % at 15 µM | actives 1.1% (n = 330,000); in the data active = inhibition above about 15%; inconclusive = no clear call, values can overlap the other calls
* marks the source's active call; other numbers are inactive results; ? = inconclusive; . = no result shown; ! = not confirmed by another sample. In the library only some 2.7% were active in any assay of this set; here they are far more common.

SMILES | S100A4 MyoIIA | MLL AF4-AF9 inh | CaV13 ICDI inh | DENV2 CPE | SIRT5 block
COc1ccc(S(=O)(=O)N(C)C[C@@H]2Oc3c(NC(=O)C4CCCCC4)cccc3C(=O)N([C@H](C)CO)C[C@@H]2C)cc1 | -30 | -1 | . | 20* | 0
Cc1cc(C)n2nc(C)c(-c3ccccc3)c2n1 | -4 | -6 | 2 | 3 | -3
COCC(=O)Nc1ccc2c(c1)[C@@H]1C[C@H](CC(=O)NC3CCCCC3)O[C@H](CO)[C@@H]1O2 | -3 | -1 | . | 56* | 1
Fc1cccc(C2NC(=S)NC3=C2N2CCC3CC2)c1 (configuration not stated) | -8 | . | -4 | . | 21*
CCOC(=O)C1=C(C)NC(=O)NC1c1ccco1 (configuration not stated) | 10 | 2 | -8 | . | -1
CN(c1ccccc1)c1ccc(/C=C/[N+](=O)[O-])cc1 | -4 | -5 | -12 | 0 | 1
Cc1cc2c(cc1S(=O)(=O)N1CCN(c3cccc(C)c3C)CC1)OCCN2C | 153* | 5 | -1 | -6 | 1
CC(C)Cn1c(=S)[nH]c2cc(C(=O)NCc3ccccc3F)ccc2c1=O | 2 | -6 | -14 | 62* | 2
O=C(Nc1cccc(F)c1)N1CC(=O)N2[C@H](C1)[C@@H](c1ccc(-c3cccc(F)c3)cc1)[C@@H]2CO | -2 | -4 | . | -1 | 16*
Cc1noc(C)c1S(=O)(=O)Nc1cccc2c1O[C@H](CN(C)S(=O)(=O)c1ccccc1)[C@H](C)CN([C@H](C)CO)C2=O | -16 | -13 | . | 54* | 0
CCCC#Cc1ccc([C@H]2[C@@H](CO)N3C(=O)CN(C(=O)Nc4ccccc4)C[C@@H]23)cc1 | 1 | -8 | . | -2 | 0
CNC(=O)C[C@H]1CC[C@@H]2[C@@H](COc3ccc(NC(=O)Nc4ccc(F)cc4)cc3C(=O)N2C)O1 | 11 | 0 | . | 13 | -3
C[C@H]1CN([C@@H](C)CO)C(=O)c2cc(NC(=O)C3CC3)ccc2O[C@H]1CN(C)S(=O)(=O)c1cccs1 | -6 | -1 | . | 36* | -21
CCc1ccc(OCC(O)CN2CCN(c3ccccc3)CC2)cc1 (configuration not stated) | 1 | 3 | -8 | 83* | .
Cc1ccc(S(=O)(=O)N(C)C[C@H]2Oc3ccc(NC(=O)Nc4ccc(C(F)(F)F)cc4)cc3C(=O)N([C@H](C)CO)C[C@H]2C)cc1 | 22 | 0 | . | 44* | 7
C[C@@H]1CN([C@@H](C)CO)C(=O)c2cc(-c3ccccc3)cnc2O[C@@H]1CN(C)C(=O)C1CCOCC1 | -6 | -2 | . | 5 | -6
C[C@@H]1CN([C@H](C)CO)S(=O)(=O)c2ccc(C#Cc3ccc(F)cc3)cc2O[C@H]1CN(C)S(=O)(=O)c1ccc(F)cc1 | 2 | -3 | . | 1 | 26*
CC(C)CC#Cc1ccc([C@H]2[C@@H](CO)N3C(=O)CN(C(=O)c4cccc(F)c4)C[C@@H]23)cc1 | 1 | 0 | . | 8 | 10
C[C@@H]1CCCCO[C@H](CN(C)Cc2ccc(C(F)(F)F)cc2)[C@H](C)CN([C@@H](C)CO)C(=O)c2cc(NC(=O)c3ccccc3)ccc2O1 | 0 | 1 | . | 140* | 6
C/C=C/c1ccc([C@@H]2[C@H](CO)N(C(=O)c3cnccn3)C23CN(C(=O)C2CCC2)C3)cc1 | -7 | 5 | . | 14 | 2
Cc1sc(NC(=O)CSc2n[nH]c(N)n2)c(C#N)c1C | -8 | 2 | -8 | 1 | 16*
Cc1noc(C)c1NC(=O)Nc1cccc2c1O[C@@H](CN(C)Cc1ccc(C(F)(F)F)cc1)[C@H](C)CN([C@@H](C)CO)C2=O | . | -1 | . | 23* | 2
Cc1ccc2oc(C(=O)N(Cc3ccc(N(C)C)cc3)CC3CCCO3)c(C)c2c1 (configuration not stated) | -6 | 28* | -14 | 9 | -1
CO[C@H]1CN(C)C(=O)c2ccc(NC(=O)c3ccccc3)cc2OC[C@@H](C)NC[C@H]1C | 1 | -1 | . | -7 | .
CCOC(=O)[C@H]1[C@H]2COc3ccc(Br)cc3[C@@H]2N2C(=O)CN(Cc3ccco3)C(=O)[C@@]12C | -4 | 3 | -6 | 50* | .
SMILES | S100A4 MyoIIA | MLL AF4-AF9 inh | CaV13 ICDI inh | DENV2 CPE | SIRT5 block
Cc1cccc(C(=O)O/N=C(\N)c2cccc([N+](=O)[O-])c2)c1 | 7 | 2 | -8 | -3 | -3
N#C[C@@H]1[C@@H](c2ccc(C#Cc3ccccc3F)cc2)[C@@H](CO)N1C(=O)C1CCC1 | -3 | -3 | . | 51* | 3
Cc1noc(C)c1NC(=O)N(C)C[C@H]1OCCCC[C@H](C)Oc2ccc(NS(=O)(=O)c3ccccc3)cc2C(=O)N([C@@H](C)CO)C[C@@H]1C | 8 | -1 | . | 0 | -3
COCC#Cc1ccc2c(c1)O[C@H](CN(C)CC1CCCC1)[C@@H](C)CN([C@H](C)CO)S2(=O)=O | 0 | 3 | . | 0 | 9
COc1ccc(CNC(=S)Nc2ccc3nc(N4CCN(C)CC4)cc(C)c3c2)cc1 | 6 | 26* | 1 | 6 | -8
COc1cc([C@H]2Oc3cc([C@H]4Oc5cc(O)cc(O)c5C(=O)[C@@H]4O)ccc3O[C@@H]2CO)ccc1O | 1 | 9 | -5 | 4 | 5
C[C@H](CO)N1C[C@H](C)[C@@H](CN(C)C(=O)Nc2ccc(F)cc2)OCCCC[C@H](C)Oc2ccc(NS(=O)(=O)c3ccccc3)cc2C1=O | -6 | 2 | . | 5 | -4
CN1C(=O)c2cc(NC(=O)c3cccc(F)c3)ccc2OC[C@H]2O[C@@H](CC(=O)NCC3CC3)CC[C@H]21 | 22 | -4 | . | 21* | -1
COc1ccc(S(=O)(=O)N(C)C[C@H]2OCCCC[C@@H](C)Oc3ccc(N(C)C)cc3C(=O)N([C@H](C)CO)C[C@H]2C)cc1 | 61 | ? | . | ? | 7
Cc1nc2c(-c3ccccc3)c(C)[nH]n2c(=O)c1Cc1ccccc1 | -1 | 0 | -6 | -1 | -1
COc1ccc(NC(=O)Nc2cccc3c2O[C@H](CN(C)C(=O)NC2CCCCC2)[C@@H](C)CN([C@@H](C)CO)C3=O)cc1 | -8 | -2 | . | 4 | -3
c1cnc2ccc(-c3ccc4ncccc4c3)cc2c1 | 1 | -2 | -2 | -5 | -8
COCC#Cc1cnc2c(c1)C(=O)N([C@H](C)CO)C[C@H](C)[C@@H](CN(C)C(=O)c1cccc(F)c1)O2 | 1 | -3 | . | -4 | 0
